Source: PubChem BioAssay (Broad Institute)
In the library only some 2.5% were active in any assay of this set; here they are far more common.
FN deposit inh – inhibitors of fibronectin matrix deposition, primary screen, AH1F cells, Alexa488-fibronectin fluorescence, plate reader. AH1F fibroblasts, overnight. inhibition, % at 12.6 µM. 350,000 tested, 0.086% active;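 active = mean inhibition across replicates of 30% or more, regardless of how many single replicates reach that level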;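 note: positive control wells lacked labelled fibronectin entirely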
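Assay system: AH1F fibroblast monolayer, labelled fibronectin deposition. Amount: 10000 cells per well. Also added: labelled fibronectin 24 nM. Compound: single-point pinned compound. Incubation: cell attachment 1 h, compound and FN exposure overnight. Detection: fluorescence after three HBSS washes, excitation 485 nm, emission 525 nm. Read-out: inhibition of fibronectin deposition signal.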
HIV Env fusion – inhibitors of HIV-1 Env-driven cell-cell fusion, primary screen, HeLa-JRFL effector, CEM21 target cells, luciferase; inhibition, % at 12.3 µM; 360,000 tested, 1.1% active;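 active = mean replicate inhibition score of at least 50 and every replicate individually at or above 50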;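 note: 0% = plate neutral controls and 100% = maraviroc near 300 nM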
Glyco luc inh – increase of ERlucT glycosylation luciferase signal, primary screen, N-linked glycosylation inhibitor project, D54 ERlucT cells, luminescence, set 2; AID 588692, 2011; reporter increase, % at 12.5 µM; 360,000 tested, 0.23% active; D54 ERlucT glycosylation luciferase reporter, 24 h; percent of 100 nM tunicamycin response;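 active = mean luciferase reporter signal, scaled so untreated is 0 and the glycosylation-blocking control 100, at or above a set limit in every replicate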;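 note: luciferase carries N-glycosylation sites so blocking glycosylation raises the light; 0% = median of neutral control wells and 100% = median of 100 nM tunicamycin wells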
PAX8 reporter – inhibitors of PAX8-driven TPO luciferase reporter, primary screen, RMG-I cells, single concentration | SteadyGlo, 24 h | inhibition, % at 12.6 µM | 360,000 tested, 1.2% active;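 active = mean replicate inhibition at least 60% with every replicate also reaching 60%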;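 note: luciferase light reporting Pax8 driven TPO promoter activity; plate controls were median of neutral control wells for no effect and mitoxantrone controls for full effect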
EWS-Fli inh – EWS/Fli-driven NR0B1 reporter inhibitors, primary screen, A673 cells, NR0B1 luciferase, luminescence, MLPCN library | 350,000 tested, 0.67% active | viability-normalised | AID 651661, 2012 | inhibition, % at 12.6 µM;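 active = mean inhibition of at least 50% after viability correction, with every replicate also passing that limit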;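 note: firefly luciferase signal divided by Alamar Blue viability fluorescence both relative to DMSO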
MLL AF4-AF9 inh – inhibitors of AF4 peptide binding to AF9, primary screen, biochemical, AlphaScreen, biotin-AF4 peptide, FLAG-AF9, single point. Protein AF-9 (Homo sapiens), P42568. inhibition, % at 10 µM. 350,000 tested, 0.47% active;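 active = every replicate reaching a set inhibition limit, whatever the replicate mean, cut at about 25% in these data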;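 note: 0% = plate neutral control median and 100% = total signal loss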
Target sequence (P42568 whole entry, looked up): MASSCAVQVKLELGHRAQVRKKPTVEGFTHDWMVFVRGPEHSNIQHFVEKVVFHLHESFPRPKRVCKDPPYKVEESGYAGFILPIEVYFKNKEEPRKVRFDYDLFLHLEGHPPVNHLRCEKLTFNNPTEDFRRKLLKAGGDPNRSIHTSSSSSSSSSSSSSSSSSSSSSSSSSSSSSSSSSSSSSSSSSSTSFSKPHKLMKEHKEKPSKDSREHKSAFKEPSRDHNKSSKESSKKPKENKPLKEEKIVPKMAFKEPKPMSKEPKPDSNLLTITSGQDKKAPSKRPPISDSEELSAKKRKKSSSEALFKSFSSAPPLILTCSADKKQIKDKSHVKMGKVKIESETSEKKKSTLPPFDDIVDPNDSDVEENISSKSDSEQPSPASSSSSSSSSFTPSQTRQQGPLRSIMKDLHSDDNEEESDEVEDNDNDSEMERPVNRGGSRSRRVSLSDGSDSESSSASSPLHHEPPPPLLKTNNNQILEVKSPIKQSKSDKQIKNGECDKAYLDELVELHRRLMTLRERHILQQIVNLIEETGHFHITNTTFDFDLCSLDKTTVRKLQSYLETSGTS
An asterisk follows results filed as active; ! = not confirmed by another sample; [ ] = dose if it differs, or a comment.

`O=C(N/N=C/c1ccc(OC(=O)c2ccccc2)cc1)c1cccnc1` gave FN deposit inh -4.2, HIV Env fusion 56.7*, Glyco luc inh 3.9, PAX8 reporter 4.2, EWS-Fli inh -0.3 and MLL AF4-AF9 inh 0.4.
For N#C[C@@H]1[C@@H](c2ccccc2C2=CCCCC2)[C@H](CO)N1C(=O)NC1CCCCC1 the results were FN deposit inh -7.3, EWS-Fli inh 6.2 and MLL AF4-AF9 inh -0.7.
Screening COc1cccc(C#Cc2ccc([C@H]3[C@@H](CO)N(C(=O)C4CCC4)[C@H]3C#N)cc2)c1 returned FN deposit inh 5.9, HIV Env fusion 27.2[16.7 µM], PAX8 reporter 71.5*, EWS-Fli inh -26.4 and MLL AF4-AF9 inh 7.4.
`O=C(NCCc1c[nH]c2ccccc12)c1cccnc1` gave FN deposit inh -2.8, HIV Env fusion -27.6, Glyco luc inh 3.1, PAX8 reporter 70.8*, EWS-Fli inh -2.1 and MLL AF4-AF9 inh 2.1.
CS(=O)(=O)Nc1ccc2c(c1)[C@H]1C[C@H](CC(=O)NCc3ccc(Oc4ccccc4)cc3)O[C@@H](CO)[C@H]1O2 was read as FN deposit inh -5.5, HIV Env fusion -6.8[16.7 µM], PAX8 reporter 9.9, EWS-Fli inh -0.8 and MLL AF4-AF9 inh -0.5.
`Nc1c2ccccc2nc2ccccc12` gave FN deposit inh 5.7, HIV Env fusion -75.7, Glyco luc inh 33.4*!, PAX8 reporter -12.3, EWS-Fli inh 44.8 and MLL AF4-AF9 inh -2.3.
CCOc1ccc(S(=O)(=O)NCc2ccncc2)cc1 was read as HIV Env fusion 84.8* and Glyco luc inh -0.3.
`CCCCN1C(=O)/C(=C/C=C2\Oc3ccccc3N2CC)SC1=S` gave FN deposit inh -104.2, HIV Env fusion 0.4, Glyco luc inh -3.9, PAX8 reporter -5.0, EWS-Fli inh -35.2 and MLL AF4-AF9 inh 0.1.
For c1ccc(CN2CCN(c3ncccn3)CC2)cc1 the results were FN deposit inh -1.7, HIV Env fusion -2.2, Glyco luc inh -0.4, PAX8 reporter -34.4, EWS-Fli inh -6.2 and MLL AF4-AF9 inh -3.6.
Screening Cc1ccc(S(=O)(=O)N(C)C[C@@H]2OCCCC[C@H](C)Oc3ccc(NS(=O)(=O)c4cccs4)cc3C(=O)N([C@H](C)CO)C[C@H]2C)cc1 returned FN deposit inh 1.8, HIV Env fusion -21.0[16.7 µM], PAX8 reporter 77.9*, EWS-Fli inh 11.3 and MLL AF4-AF9 inh -1.9.
Screening CN1CCN(C(=O)C[C@H]2C=C[C@@H](NC(=O)Cc3ccccn3)[C@@H](CO)O2)CC1 returned FN deposit inh -9.3, HIV Env fusion -4.6[16.7 µM], PAX8 reporter -7.7, EWS-Fli inh 3.8 and MLL AF4-AF9 inh -2.7.
For CCCN(C)C[C@H]1OCCCC[C@@H](C)Oc2ccc(NS(=O)(=O)c3c(C)noc3C)cc2C(=O)N([C@@H](C)CO)C[C@H]1C the results were PAX8 reporter -25.7, EWS-Fli inh -10.3 and MLL AF4-AF9 inh 3.3.
`CN1c2ccc(-c3ccc(C#N)cc3)cc2[C@H]2[C@H](CCN2C(=O)NC2CCCC2)[C@@H]1CO` gave FN deposit inh -1.2, PAX8 reporter -7.9, EWS-Fli inh 15.0 and MLL AF4-AF9 inh 0.3.
Screening c1ccc(C2=Nn3c(nnc3-c3ccncc3)SC2)cc1 returned FN deposit inh 3.3, HIV Env fusion 43.9, Glyco luc inh -6.9 and PAX8 reporter -26.9.
CCC(=O)N[C@H]1C=C[C@@H](CC(=O)NCc2ccccc2F)O[C@@H]1CO was read as HIV Env fusion 6.2[16.7 µM], PAX8 reporter 3.3, EWS-Fli inh -36.3 and MLL AF4-AF9 inh 1.0.
`CC(C)NC(=O)Nc1ccc2c(c1)C(=O)N([C@@H](C)CO)C[C@H](C)[C@H](CN(C)S(=O)(=O)c1ccc(F)cc1)O2` gave PAX8 reporter 1.3, EWS-Fli inh -3.4 and MLL AF4-AF9 inh 4.7.
N#C[C@@H]1[C@H](c2ccc(-c3ccccc3F)cc2)[C@@H](CO)N1C(=O)c1ccccn1 was read as FN deposit inh 0.9, HIV Env fusion 57.4*[16.7 µM], PAX8 reporter 18.4, EWS-Fli inh -47.7 and MLL AF4-AF9 inh 0.7.
